{"source": "the array DNA melting data of Ke et al. (doi:10.1101/2024.01.08.574731)", "key": {"[1]": {"experiment": "melting temperature; fluorescence melt of hairpins on a sequencing array, two-state fit, raised by 9.35 °C to match UV melts", "conditions": "sodium 0.088 M", "procedure,_shortened": "(§1)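 Hairpins were imaged by Cy3 fluorescence on a sequenced MiSeq flow cell with annealed Cy3 and quencher oligos, in 50 mM Na-HEPES pH 8.0, 25 mM NaCl, in 2.5 °C steps up to 60 °C. Bootstrapped two-state fits of normalised signals gave melting temperature and folding enthalpy. Four replicates were combined by inverse variance, and fitted temperatures were raised by 9.35 °C to match UV melts.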"}, "[2]": {"experiment": "folding enthalpy; higher = less favourable; fluorescence melt of hairpins on a sequencing array, two-state fit", "conditions": "sodium 0.088 M", "procedure,_shortened": "as §1"}}}
{"sequence": "GCTGGCGAAAGCCCCAGC ((((((....)))..)))", "values": [{"measurement": "Tm", "setting": "[1]", "value": 43.5, "unit": "°C"}, {"measurement": "folding enthalpy", "setting": "[2]", "value": -61.9, "unit": "kJ/mol"}]}
{"sequence": "GATCGGGTTACCGATC ((((((....))))))", "values": [{"measurement": "Tm", "setting": "[1]", "value": 67.3, "unit": "°C"}, {"measurement": "folding enthalpy", "setting": "[2]", "value": -150, "unit": "kJ/mol"}]}
{"sequence": "GTTGGTGGAAACATCAGC (.((.((....)).)).)", "values": [{"measurement": "Tm", "setting": "[1]", "value": 31.4, "unit": "°C"}, {"measurement": "folding enthalpy", "setting": "[2]", "value": -78.5, "unit": "kJ/mol"}]}
{"sequence": "GCGTACGGAAACGTACAC (.(((((....))))).)", "values": [{"measurement": "Tm", "setting": "[1]", "value": 42.8, "unit": "°C"}, {"measurement": "folding enthalpy", "setting": "[2]", "value": -63.3, "unit": "kJ/mol"}]}
{"sequence": "GATGGGGGAAACCCTGTC ((..(((....)))..))", "values": [{"measurement": "Tm", "setting": "[1]", "value": 33.2, "unit": "°C"}, {"measurement": "folding enthalpy", "setting": "[2]", "value": -94.2, "unit": "kJ/mol"}]}
{"sequence": "GTACTCGAAAGAGACTAC ((((((....)))..)))", "values": [{"measurement": "Tm", "setting": "[1]", "value": 33.6, "unit": "°C"}, {"measurement": "folding enthalpy", "setting": "[2]", "value": -60.8, "unit": "kJ/mol"}]}
{"sequence": "GGAACACGAAAGTGTCC (((.(((....))))))", "values": [{"measurement": "Tm", "setting": "[1]", "value": 52, "unit": "°C"}, {"measurement": "folding enthalpy", "setting": "[2]", "value": -98.3, "unit": "kJ/mol"}]}
{"sequence": "AAAGTGAAAACTTT (((((....)))))", "values": [{"measurement": "Tm", "setting": "[1]", "value": 33, "unit": "°C"}, {"measurement": "folding enthalpy", "setting": "[2]", "value": -46.5, "unit": "kJ/mol"}]}
{"sequence": "GATCCCCTCCGGGATC ((((((....))))))", "values": [{"measurement": "Tm", "setting": "[1]", "value": 58.4, "unit": "°C"}, {"measurement": "folding enthalpy", "setting": "[2]", "value": -151, "unit": "kJ/mol"}]}
{"sequence": "GCGAGAGGAAACTCCCGC (((.(((....))).)))", "values": [{"measurement": "Tm", "setting": "[1]", "value": 48.5, "unit": "°C"}, {"measurement": "folding enthalpy", "setting": "[2]", "value": -149, "unit": "kJ/mol"}]}
{"sequence": "GGGGATCGAAAGATTCCC (((.(((....))).)))", "values": [{"measurement": "Tm", "setting": "[1]", "value": 57.5, "unit": "°C"}, {"measurement": "folding enthalpy", "setting": "[2]", "value": -224, "unit": "kJ/mol"}]}
{"sequence": "GCATCGCGAAAGCGTGGC ((..(((....)))..))", "values": [{"measurement": "Tm", "setting": "[1]", "value": 54.7, "unit": "°C"}, {"measurement": "folding enthalpy", "setting": "[2]", "value": -66.2, "unit": "kJ/mol"}]}
{"sequence": "GATCAACGATTGATC ((((((...))))))", "values": [{"measurement": "Tm", "setting": "[1]", "value": 36.3, "unit": "°C"}, {"measurement": "folding enthalpy", "setting": "[2]", "value": -82.7, "unit": "kJ/mol"}]}
{"sequence": "GATCAATAAATTGATC ((((((....))))))", "values": [{"measurement": "Tm", "setting": "[1]", "value": 42.8, "unit": "°C"}, {"measurement": "folding enthalpy", "setting": "[2]", "value": -128, "unit": "kJ/mol"}]}
{"sequence": "GGGCTGGGAAACTGGCCC ((((..(....)..))))", "values": [{"measurement": "Tm", "setting": "[1]", "value": 54.3, "unit": "°C"}, {"measurement": "folding enthalpy", "setting": "[2]", "value": -202, "unit": "kJ/mol"}]}
{"sequence": "GATCCAGCACTGGATC ((((((....))))))", "values": [{"measurement": "Tm", "setting": "[1]", "value": 56, "unit": "°C"}, {"measurement": "folding enthalpy", "setting": "[2]", "value": -157, "unit": "kJ/mol"}]}
{"sequence": "GATCACACGGTGATC ((((((...))))))", "values": [{"measurement": "Tm", "setting": "[1]", "value": 60.5, "unit": "°C"}, {"measurement": "folding enthalpy", "setting": "[2]", "value": -157, "unit": "kJ/mol"}]}
{"sequence": "GATCTTATAAAAGATC ((((((....))))))", "values": [{"measurement": "Tm", "setting": "[1]", "value": 40, "unit": "°C"}, {"measurement": "folding enthalpy", "setting": "[2]", "value": -107, "unit": "kJ/mol"}]}
{"sequence": "GACACTACGAAAGTAGTC (((..(((....))))))", "values": [{"measurement": "Tm", "setting": "[1]", "value": 32.4, "unit": "°C"}, {"measurement": "folding enthalpy", "setting": "[2]", "value": -43.3, "unit": "kJ/mol"}]}
{"sequence": "GATCAGGAACCTGATC ((((((....))))))", "values": [{"measurement": "Tm", "setting": "[1]", "value": 54.5, "unit": "°C"}, {"measurement": "folding enthalpy", "setting": "[2]", "value": -147, "unit": "kJ/mol"}]}
{"sequence": "GATCTTCCGTAAGATC ((((((....))))))", "values": [{"measurement": "Tm", "setting": "[1]", "value": 43.8, "unit": "°C"}, {"measurement": "folding enthalpy", "setting": "[2]", "value": -124, "unit": "kJ/mol"}]}
{"sequence": "GCGAATTTTCGC ((((....))))", "values": [{"measurement": "Tm", "setting": "[1]", "value": 53.2, "unit": "°C"}, {"measurement": "folding enthalpy", "setting": "[2]", "value": -123, "unit": "kJ/mol"}]}
{"sequence": "GTAATCCGAAAGGATAC (((.(((....))))))", "values": [{"measurement": "Tm", "setting": "[1]", "value": 39.8, "unit": "°C"}, {"measurement": "folding enthalpy", "setting": "[2]", "value": -60.9, "unit": "kJ/mol"}]}
